Experimental data: ChEMBL document CHEMBL2417419, “Synthesis and quantitative structure-activity relationship of imidazotetrazine prodrugs with activity independent of O6-methylguanine-DNA-methyltransferase, DNA mismatch repair, and p53” (J Med Chem, 2013)
Active and inactive are the calls of the source. No cut-off for these calls is given here.

Legend:
HCT-116 [1] = experiment: Chemosensitization of human HCT116 cells expressing p53 after 5 days by MTT assay; format: functional, cell-based; conditions: HCT-116, 120 h
Method in brief: (§1)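 Cells were seeded at 1×10^3 per well and incubated overnight (37 °C, 5% CO2) to attach, then given fresh medium with compound at 0 (control) to 250 µM. Compounds were dissolved in DMSO, final DMSO <0.1% v/v, with no PaTrin2. MTT survival was measured after 5 days at 37 °C. Isogenic HCT116 p53+/+ and p53−/− pair used.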

A2780/CP70 [2] = experiment: (§2) Chemoseinsitizatioin of MMR-deficieint humain A2780/CP70 cells after 5 days by MTT assay in preseince of MGMT iinactivator PaTriin2; format: functional, cell-based; conditions: Homo sapiens
Method in brief: (§3)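 Cells plated at 1×10^3 per well and left overnight at 37 °C in 5% CO2 to adhere. Medium was then replaced with fresh medium holding compound (0 controls to 250 µM; DMSO stock, final DMSO <0.1% v/v) plus 10 µM PaTrin2 to inactivate MGMT. Survival was read by MTT after 5 days at 37 °C.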

A2780/CP70 [3] = experiment: (§4) Chemosensitization of MMR-deficient human A2780/CP70 cells after 5 days by MTT assay; format: functional, cell-based
A2058 [4] = experiment: Chemosensitization of human A2058 cells after 5 days by MTT assay; format: functional, cell-based; conditions: A2058, 120 h, in the assay text read “Cyquant assay” for “MTT assay”
A2780 [5] = experiment: Ratio of IC50 for MMR-deficient human A2780/CP70 cells to IC50 for human A2780 cells in presence of MGMT inactivator PaTrin2; format: functional
HCT-116 [6] = experiment: Ratio of IC50 for human HCT116 cells expressing p53 to IC50 for p53-deficient human HCT116 cells; format: functional
SNB-19 [7] = experiment: Chemosensitization of human SNB19 cells expressing MGMT after 5 days by MTT assay; format: functional, cell-based; conditions: SNB-19, 120 h, in the assay text read “Cyquant assay” for “MTT assay”
HCT-116 [8] = experiment: Chemosensitization of p53-deficient human HCT116 cells after 5 days by MTT assay; format: functional, cell-based; conditions: HCT-116, 120 h; method in brief: as §1
A2780 [9] = experiment: Chemosensitization of human A2780 cells after 5 days by MTT assay; format: functional, cell-based; conditions: A2780, 120 h
A2780 [10] = experiment: Ratio of IC50 for human A2780 cells to IC50 for human A2780 cells in presence of MGMT inactivator PaTrin2; format: functional
SNB-19 [11] = experiment: Chemosensitization of MGMT-deficient human SNB19 cells after 5 days by MTT assay; format: functional, cell-based; conditions: SNB-19, 120 h, in the assay text read “Cyquant assay” for “MTT assay”
A2058 [12] = experiment: Ratio of temozolomide IC50 to compound IC50 for human A2058 cells; format: functional
[13] = as §2; format: functional, cell-based; conditions: Homo sapiens, A2780/CP70, 120 h; method in brief: as §3
[14] = as §4; format: functional, cell-based; conditions: A2780/CP70, 120 h
A2780 [15] = experiment: Chemosensitization of human A2780 cells after 5 days by MTT assay in presence of MGMT inactivator PaTrin2; format: functional, cell-based; conditions: A2780, 120 h; method in brief: as §3
[16] = Half life of the compound at pH 7.4; format: physicochemical

**Q.** Which IC50 (HCT-116 [1]) does the source give for `NC(=O)c1ncn2c(=O)n(CCNc3ccc(Cl)cc3)nnc12` here?
**A.** 13.2 µM

**Q.** And the Activity (A2780/CP70 [2])?
**A.** Active

**Q.** What about the Activity (A2780/CP70 [3]) of the same molecule?
**A.** Active

**Q.** And the IC50 (A2058 [4])?
**A.** > 100 µM

**Q.** What about the “Ratio IC50” value (A2780 [5]) of the same molecule?
**A.** 2.8

**Q.** And the “Ratio IC50” value (HCT-116 [6])?
**A.** 1.4

**Q.** What about the IC50 (SNB-19 [7]) of the same molecule?
**A.** > 100 µM

**Q.** And the IC50 (HCT-116 [8])?
**A.** 9.5 µM

**Q.** What about the IC50 (A2780 [9]) of the same molecule?
**A.** 22 µM

**Q.** And the “Ratio IC50” value (A2780 [10])?
**A.** 1.1

**Q.** What about the IC50 (SNB-19 [11]) of the same molecule?
**A.** 77 µM

**Q.** With `Cc1ccc(N(CCn2nnc3c(C(N)=O)ncn3c2=O)CCn2nnc3c(C(N)=O)ncn3c2=O)cc1` as the molecule, how does the IC50 (HCT-116 [1]) read?
**A.** 6.2 µM

**Q.** What about the Activity (A2780/CP70 [2]) of the same molecule?
**A.** Active

**Q.** What about the Activity (A2780/CP70 [3]) of the same molecule?
**A.** Active

**Q.** And the “Ratio IC50” value (A2780 [5])?
**A.** 5

**Q.** And the “Ratio IC50” value (HCT-116 [6])?
**A.** 1.4

**Q.** What about the IC50 (HCT-116 [8]) of the same molecule?
**A.** 4.4 µM

**Q.** And the IC50 (A2780 [9])?
**A.** 1 µM

**Q.** What about the “Ratio IC50” value (A2780 [10]) of the same molecule?
**A.** 0.5

**Q.** For `CN(CCn1nnc2c(C(N)=O)ncn2c1=O)c1ccccc1`, which Activity (A2780/CP70 [2]) is on record?
**A.** Active

**Q.** And the Activity (A2780/CP70 [3])?
**A.** Active

**Q.** What about the “Ratio IC50” value (A2780 [5]) of the same molecule?
**A.** 2.8

**Q.** And the IC50 (A2780 [9])?
**A.** 22 µM

**Q.** What about the “Ratio IC50” value (A2780 [10]) of the same molecule?
**A.** 1.1

**Q.** For `Cc1ccc(N(C)CCn2nnc3c(C(N)=O)ncn3c2=O)cc1`, which Activity (A2780/CP70 [2]) is on record?
**A.** Active

**Q.** What about the Activity (A2780/CP70 [3]) of the same molecule?
**A.** Active

**Q.** What about the “Ratio IC50” value (A2780 [5]) of the same molecule?
**A.** 2.8

**Q.** And the IC50 (A2780 [9])?
**A.** 22 µM

**Q.** What about the “Ratio IC50” value (A2780 [10]) of the same molecule?
**A.** 1.1

**Q.** What does the source list for `COc1ccc(N(CCn2nnc3c(C(N)=O)ncn3c2=O)CCn2nnc3c(C(N)=O)ncn3c2=O)cc1`?
**A.** IC50 (HCT-116 [1]): 7.6 µM; Activity (A2780/CP70 [2]): Active; Activity (A2780/CP70 [3]): Active; IC50 (A2058 [4]): 2.5 µM; Ratio IC50 (A2780 [5]): 5; Ratio IC50 (A2058 [12]): 10; Ratio IC50 (HCT-116 [6]): 0.8; IC50 (SNB-19 [7]): 7 µM; IC50 (HCT-116 [8]): 9.9 µM; IC50 (A2780 [9]): 1 µM; Ratio IC50 (A2780 [10]): 0.5; IC50 (SNB-19 [11]): 6.6 µM

**Q.** Which results are given for `Cc1ccc(N(C)CCn2nnc3c(C(N)=O)ncn3c2=O)cc1[N+](=O)[O-]`?
**A.** Activity (A2780/CP70 [2]): Active; Activity (A2780/CP70 [3]): Active; Ratio IC50 (A2780 [5]): 2.8; IC50 (A2780 [9]): 22 µM; Ratio IC50 (A2780 [10]): 1.1

**Q.** For `CN(CCn1nnc2c(C(N)=O)ncn2c1=O)c1ccc([N+](=O)[O-])cc1`, which Activity (A2780/CP70 [2]) is on record?
**A.** Active

**Q.** And the Activity (A2780/CP70 [3])?
**A.** Active

**Q.** What about the “Ratio IC50” value (A2780 [5]) of the same molecule?
**A.** 2.8

**Q.** What about the IC50 (A2780 [9]) of the same molecule?
**A.** 22 µM

**Q.** And the “Ratio IC50” value (A2780 [10])?
**A.** 1.1

**Q.** With `NC(=O)c1ncn2c(=O)n(CCN(CCn3nnc4c(C(N)=O)ncn4c3=O)c3ccc(Cl)cc3)nnc12` as the molecule, how does the Activity (A2780/CP70 [2]) read?
**A.** Active

**Q.** What about the Activity (A2780/CP70 [3]) of the same molecule?
**A.** Active

**Q.** And the “Ratio IC50” value (A2780 [5])?
**A.** 5

**Q.** What about the IC50 (A2780 [9]) of the same molecule?
**A.** 1 µM

**Q.** What about the “Ratio IC50” value (A2780 [10]) of the same molecule?
**A.** 0.5

**Q.** What does the source list for `NC(=O)c1ncn2c(=O)n(CCN(CCn3nnc4c(C(N)=O)ncn4c3=O)c3ccc(F)cc3)nnc12`?
**A.** IC50 (HCT-116 [1]): 28 µM; Activity (A2780/CP70 [2]): Active; Activity (A2780/CP70 [3]): Active; IC50 (A2058 [4]): 5.5 µM; Ratio IC50 (A2780 [5]): 5; Ratio IC50 (A2058 [12]): 10; Ratio IC50 (HCT-116 [6]): 1.6; IC50 (SNB-19 [7]): 12 µM; IC50 (HCT-116 [8]): 17 µM; IC50 (A2780 [9]): 1 µM; Ratio IC50 (A2780 [10]): 0.5; IC50 (SNB-19 [11]): 11 µM

**Q.** What does the source list for `CC(C)(C)OC(=O)N(CCn1nnc2c(C(N)=O)ncn2c1=O)c1ccc(Cl)cc1`?
**A.** Activity (A2780/CP70 [2]): Active; Activity (A2780/CP70 [3]): Active; Ratio IC50 (A2780 [5]): 2.8; IC50 (A2780 [9]): 22 µM; Ratio IC50 (A2780 [10]): 1.1

**Q.** Which results are given for `CN(CCn1nnc2c(C(N)=O)ncn2c1=O)c1ccc(Cl)cc1`?
**A.** IC50 (HCT-116 [1]): 55 µM; Activity (A2780/CP70 [2]): Active; Activity (A2780/CP70 [3]): Active; Ratio IC50 (A2780 [5]): 2.8; Ratio IC50 (HCT-116 [6]): 1.5; IC50 (HCT-116 [8]): 35.8 µM; IC50 (A2780 [9]): 22 µM; Ratio IC50 (A2780 [10]): 1.1

**Q.** What does the source list for `NC(=O)c1ncn2c(=O)n(CCCl)nnc12` [MITOZOLOMIDE]?
**A.** IC50 (HCT-116 [1]): 60 µM; Ratio IC50 (HCT-116 [6]): 3.4; IC50 (HCT-116 [8]): 17.9 µM

**Q.** What does the source list for `Cn1nnc2c(C(N)=O)ncn2c1=O` [TEMOZOLOMIDE]?
**A.** IC50 [13]: 231 µM; IC50 [14]: > 250 µM; IC50 (A2058 [4]): 35.5 µM; Ratio IC50 (A2780 [5]): >27; IC50 (SNB-19 [7]): > 250 µM; IC50 (A2780 [15]): 8.5 µM; IC50 (A2780 [9]): > 250 µM; half-life [16]: 1.24 h; Ratio IC50 (A2780 [10]): >30; IC50 (SNB-19 [11]): 37 µM

**Q.** Which Activity (A2780/CP70 [2]) does the source give for `CN(CCn1nnc2c(C(N)=O)ncn2c1=O)c1ccc(F)cc1` here?
**A.** Active

**Q.** And the Activity (A2780/CP70 [3])?
**A.** Active

**Q.** And the “Ratio IC50” value (A2780 [5])?
**A.** 2.8

**Q.** What about the IC50 (A2780 [9]) of the same molecule?
**A.** 22 µM

**Q.** What about the “Ratio IC50” value (A2780 [10]) of the same molecule?
**A.** 1.1

**Q.** For `NC(=O)c1ncn2c(=O)n(CCN(CCn3nnc4c(C(N)=O)ncn4c3=O)c3ccccc3)nnc12`, which IC50 (HCT-116 [1]) is on record?
**A.** 5.5 µM

**Q.** What about the Activity (A2780/CP70 [2]) of the same molecule?
**A.** Active

**Q.** What about the Activity (A2780/CP70 [3]) of the same molecule?
**A.** Active

**Q.** And the “Ratio IC50” value (A2780 [5])?
**A.** 5

**Q.** What about the “Ratio IC50” value (HCT-116 [6]) of the same molecule?
**A.** 1.1

**Q.** And the IC50 (HCT-116 [8])?
**A.** 4.8 µM

**Q.** And the IC50 (A2780 [9])?
**A.** 1 µM

**Q.** What about the “Ratio IC50” value (A2780 [10]) of the same molecule?
**A.** 0.5

**Q.** Which Activity (A2780/CP70 [2]) does the source give for `COc1ccc(N(C)CCn2nnc3c(C(N)=O)ncn3c2=O)c([N+](=O)[O-])c1` here?
**A.** Active

**Q.** What about the Activity (A2780/CP70 [3]) of the same molecule?
**A.** Active

**Q.** What about the “Ratio IC50” value (A2780 [5]) of the same molecule?
**A.** 2.8

**Q.** And the IC50 (A2780 [9])?
**A.** 22 µM

**Q.** What about the “Ratio IC50” value (A2780 [10]) of the same molecule?
**A.** 1.1

**Q.** Which results are given for `COc1ccc(N(CCn2nnc3c(C(N)=O)ncn3c2=O)CCn2nnc3c(C(N)=O)ncn3c2=O)c([N+](=O)[O-])c1`?
**A.** Activity (A2780/CP70 [2]): Active; Activity (A2780/CP70 [3]): Active; Ratio IC50 (A2780 [5]): 5; IC50 (A2780 [9]): 1 µM; Ratio IC50 (A2780 [10]): 0.5
